Laboratory results reported in ChEMBL document CHEMBL1140035, “4"-Benzoylureido-TSAO derivatives as potent and selective non-nucleoside HCMV inhibitors. Structure-activity relationship and mechanism of antiviral action” (J Med Chem, 2008).
In brackets after ≈: the same amount, converted by molar mass. Activity calls are given as the source filed them. The rule behind the calls is not given here.

Columns and labels:
[1] = Cytotoxicity against HEL cells assessed as alteration in cell morphology after 3 days; assay type: cell-based; details: human
Procedure, shortened: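 Minimum cytotoxic concentration: the lowest compound concentration causing a microscopically detectable alteration of HEL cell morphology.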

[2] = system: Human betaherpesvirus 5; test: Antiviral activity against HCMV Davis in HEL cells assessed as reduction of virus-induced cytopathogenicity after 7 days; assay type: functional, organism-based; details: Human betaherpesvirus 5, Davis, 168 h
Procedure, shortened: (§1)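 Confluent HEL fibroblasts were infected with strain AD-169 or Davis at 100 PFU/well. After 2 h, residual virus was removed and medium with serial compound concentrations was added, in duplicate. Plates were held 7 days at 37 °C, fixed with ethanol, and scored microscopically for virus-induced cytopathicity. EC50 is the concentration reducing cytopathicity by 50%.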

[3] = system: Human betaherpesvirus 5; test: Antiviral activity against HCMV AD169 in HEL cells assessed as reduction of virus-induced cytopathogenicity after 7 days; assay type: functional, organism-based; details: Human betaherpesvirus 5, AD169, HEL, 168 h; procedure, shortened: as §1
[4] = Cytotoxicity against HEL cells assessed as reduction in cell growth after 3 days; assay type: cell-based; details: human
Procedure, shortened: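 HEL cells were seeded at 5 × 10³ cells/well and allowed to proliferate for 24 h. Compound-containing medium was then added at several concentrations for 3 days at 37 °C. Cells were counted with a Coulter counter. CC50, the concentration reducing cell growth by 50% versus untreated controls, was read from plots of cell number (% of control) against concentration.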

[5] = system: Human betaherpesvirus 5; test: Antiviral activity against (S)-3-hydroxy-2-phosphonomethoxypropyl cytosine-resistant HCMV with DNA polymerase mutant in HEL cells assessed as reduction of virus-induced cytopathogenicity; assay type: functional, organism-based; details: Human betaherpesvirus 5, HEL
Procedure, shortened: (§2)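 Resistant mutants raised in vitro by serial passage of HCMV AD-169 under rising drug concentrations. Confluent HEL fibroblasts infected at 100 PFU/well for 2 h, then the inoculum was removed. Cells were kept with serial compound concentrations in duplicate for 7 days at 37 °C. After ethanol fixation, cytopathicity was scored microscopically. EC50 is the concentration halving virus-induced cytopathicity.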

[6] = system: Human betaherpesvirus 5; test: Antiviral activity against ganciclovir-resistant HCMV with DNA polymerase mutant in HEL cells assessed as reduction of virus-induced cytopathogenicity; assay type: functional, organism-based; details: Human betaherpesvirus 5, HEL; procedure, shortened: as §2
[7] = system: Human betaherpesvirus 5; test: Antiviral activity against foscarnet-resistant HCMV with DNA polymerase mutant in HEL cells assessed as reduction of virus-induced cytopathogenicity; assay type: functional, organism-based; details: Human betaherpesvirus 5, HEL; procedure, shortened: as §2
[8] = system: Human betaherpesvirus 5; test: Antiviral activity against (S)-3-hydroxy-2-phosphonomethoxypropyl adenine-resistant HCMV with DNA polymerase mutant in HEL cells assessed as reduction of virus-induced cytopathogenicity; assay type: functional, organism-based; details: Human betaherpesvirus 5, HEL; procedure, shortened: as §2
[9] = system: Human betaherpesvirus 5; test: Antiviral activity against HCMV 530 with […] and DNA polymerase mutation in HEL cells assessed as reduction of virus-induced cytopathogenicity; assay type: functional, organism-based; details: Human betaherpesvirus 5, HEL
Procedure, shortened: (§3)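 Drug-resistant HCMV clinical isolates from immunocompromised patients, carrying UL97 and/or DNA polymerase mutations. Confluent HEL fibroblasts infected at 100 PFU/well for 2 h, then residual virus was removed. Medium with serial compound concentrations added in duplicate for 7 days at 37 °C. After ethanol fixation, cytopathicity was scored microscopically. EC50 is the concentration reducing cytopathicity by 50%.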

[10] = system: Human betaherpesvirus 5; test: Antiviral activity against acyclovir-resistant HCMV with DNA polymerase mutant in HEL cells assessed as reduction of virus-induced cytopathogenicity; assay type: functional, organism-based; details: Human betaherpesvirus 5, HEL; procedure, shortened: as §2
[11] = system: Human betaherpesvirus 5; test: Antiviral activity against HCMV 6 with […] mutation in HEL cells assessed as reduction of virus-induced cytopathogenicity; assay type: functional, organism-based; details: Human betaherpesvirus 5, HEL; procedure, shortened: as §3
[12] = system: Human betaherpesvirus 5; test: Antiviral activity against HCMV 521 with […] and DNA polymerase mutation in HEL cells assessed as reduction of virus-induced cytopathogenicity; assay type: functional, organism-based; details: Human betaherpesvirus 5, HEL; procedure, shortened: as §3
[13] = system: Human betaherpesvirus 5; test: Antiviral activity against HCMV in HEL cells assessed as reduction of virus-induced cytopathogenicity administered at 56 hrs post infection; assay type: functional, organism-based
Procedure, shortened: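 Time-of-addition: confluent HEL cultures were infected with about 100 PFU/well of HCMV Davis. Compound dilutions were added at 0 h or at later time points post infection, with one plate set per time point. Seven days after infection, plates were ethanol-fixed and Giemsa-stained. Antiviral effect was scored microscopically and EC50 calculated.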

Row | SMILES | MCC at 72 h [1] [µM] | EC50 [2] [µM] | EC50 [3] [µM] | CC50 at 72 h [4] [µM] | EC50 [5] [µg/mL] | EC50 [6] [µg/mL] | EC50 [7] [µg/mL] | EC50 [8] [µg/mL] | EC50 [9] [µg/mL] | EC50 [10] [µg/mL] | EC50 [11] [µg/mL] | EC50 [12] [µg/mL] | Activity [13]
1 | Cc1cn([C@@H]2O[C@H](CO[Si](C)(C)C(C)(C)C)[C@@]3(OS(=O)(=O)C=C3NC(=O)NC(=O)c3ccccc3)[C@H]2O)c(=O)n(C)c1=O | > 100 | > 100 | > 100 | 22 |  |  |  |  |  |  |  |  | 
2 | Nc1nc(N)c2ncn(CCOCP(=O)(O)O)c2n1 [PMEDAP] |  |  |  |  | 5.2 (≈ 18 µM) | 1.6 (≈ 5.55 µM) | 44 (≈ 153 µM) | 2.8 (≈ 9.72 µM) | 12 (≈ 41.6 µM) | 38 (≈ 132 µM) | 26 (≈ 90.2 µM) | 6.7 (≈ 23.2 µM) | 
3 | Cc1cn([C@@H]2O[C@H](CO[Si](C)(C)C(C)(C)C)[C@@]3(OS(=O)(=O)C=C3NC(=O)NC(=O)c3ccccc3)[C@H]2O[Si](C)(C)C(C)(C)C)c(=O)n(C)c1=O | ≥ 80 | 2.4 | 11 | > 200 |  |  |  |  |  |  |  |  | inactive
4 | Cc1cn([C@@H]2O[C@H](COCc3ccccc3)[C@@]3(OS(=O)(=O)C=C3NC(=O)NC(=O)c3ccccc3)[C@H]2O[Si](C)(C)C(C)(C)C)c(=O)n(C)c1=O | > 50 | > 50 | > 50 | > 50 |  |  |  |  |  |  |  |  | 
5 | Cc1cn([C@@H]2O[C@H](CO)[C@@]3(OS(=O)(=O)C=C3NC(=O)NC(=O)c3ccccc3)[C@H]2O)c(=O)n(C)c1=O | 100 | > 100 | > 100 | > 50 |  |  |  |  |  |  |  |  | 
6 | Nc1ncnc2c1ncn2CCOCP(=O)(O)O [ADEFOVIR] |  |  |  |  | 18 (≈ 65.9 µM) | 5.8 (≈ 21.2 µM) | 128 (≈ 469 µM) | 9.1 (≈ 33.3 µM) | 42 (≈ 154 µM) | 137 (≈ 501 µM) | 90 (≈ 329 µM) | 20 (≈ 73.2 µM) | 
7 | Nc1ccn(C[C@@H](CO)OCP(=O)(O)O)c(=O)n1.O.O [CIDOFOVIR] |  |  |  |  | 2.2 | 0.59 | 0.1 | 3.1 | 0.62 | 0.069 | 0.49 | 0.79 | 
8 | CC(C)(C)[Si](C)(C)OCCC1(CO[Si](C)(C)C(C)(C)C)OS(=O)(=O)C=C1NC(=O)NC(=O)c1ccccc1 (centres undefined) | > 100 | > 100 | > 100 | > 100 |  |  |  |  |  |  |  |  | 
9 | Nc1nc2c(ncn2COCCO)c(=O)[nH]1 [ACYCLOVIR] |  |  |  |  | 12 (≈ 53.3 µM) | 4.8 (≈ 21.3 µM) | 173 (≈ 768 µM) | 7.9 (≈ 35.1 µM) | 22 (≈ 97.7 µM) | 130 (≈ 577 µM) | 91 (≈ 404 µM) | 7.7 (≈ 34.2 µM) | 
10 | CC(=O)N[C@@H]1O[C@H](CO[Si](C)(C)C(C)(C)C)[C@@]2(OS(=O)(=O)C=C2NC(=O)NC(=O)c2ccccc2)[C@H]1O[Si](C)(C)C(C)(C)C | 100 | > 20 | > 20 | > 100 |  |  |  |  |  |  |  |  | 
11 | Nc1ncnc2c1ncn2C[C@@H](CO)OCP(=O)(O)O |  |  |  |  | 3.3 (≈ 10.9 µM) | 2 (≈ 6.6 µM) | 0.11 (≈ 0.363 µM) | 6.2 (≈ 20.4 µM) | 1.2 (≈ 3.96 µM) | 0.081 (≈ 0.267 µM) | 0.91 (≈ 3 µM) | 2.3 (≈ 7.59 µM) | 
12 | Cc1cn([C@@H]2O[C@H](CO[Si](C)(C)C(C)(C)C)[C@@]3(OS(=O)(=O)C=C3NC(=O)NC(=O)c3ccccc3)[C@H]2O[Si](C)(C)C(C)(C)C(C)C)c(=O)n(C)c1=O | ≥ 100 | 3.9 | 12.1 | ≥ 100 |  |  |  |  |  |  |  |  | 
